# Most compounds without a hit are left out; they make up all but 2% or so of the library.
# Lipid droplet – modulators of hepatic lipid droplet formation | inhibition, % at 6.5 µM | 0.4% of 240,000 active | AID 1656 | AML12 mouse hepatocytes, oleate lipid droplets, BODIPY imaging;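 active means lipid droplet intensity inhibited by at least 50%, with more than 500 cells counted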
#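 Assay system: AML12 mouse liver cells | Compound: 6.5 µM single-point dosing | Schedule: Overnight exposure | Technique: Fluorescence imaging, 20x objective, two fields per well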
# TAG inh – inhibitors of triacylglycerol accumulation | H9c2 cells, Nile Red lipid (TAG) fluorescence; cells loaded with 200 µM oleic acid | inhibition, % at 12.5 µM | 0.66% of 230,000 active;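 active means pattern-corrected inhibition of lipid staining of at least 50% with the nuclear-stain viability signal not falling by more than 50%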;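 further: 0% = DMSO wells and 100% = triacsin C control wells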
# Arr AP2 block – blocks beta-arrestin peptide binding to AP2 adaptin; 0.31% of 340,000 active; inhibition, % at 10 µM; FITC-arrestin peptide / GST-AP2 beads, flow cytometry; AP2 beta2 appendage carries R879A mutation;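 active means inhibition above a set limit, near 3 SD of compounds lacking own fluorescence, cut at about 54% in these data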;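 further: plate controls were DMSO wells for no effect and 5 µM unlabelled arrestin peptide for full effect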
#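 System: GST-AP2 R879A glutathione beads; medium: PBS, Tween 20 0.05%, BSA 0.1%; reagent: fluorescein-tagged arrestin peptide at 50 nM final; schedule: pre-incubation 12 min, peptide binding 1 h, room temperature; detection: flow cytometry, FL1 (488/535 nm); read-out: inhibition as reduced fluorescein signal on beads, percent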
# Beta2AR agonist – agonists of human beta-2 adrenergic receptor inducing internalization. P07550. Am2.2-beta2AR cells, FAP receptor internalization, flow cytometry. response, % (concentration not given with the values). 0.43% of 340,000 active. AID 504454;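 active means response above a set limit, near 3 SD of response in nonfluorescent compounds, cut at about 42% in these data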
# GRK2 inh – inhibitors of human GRK2 displacing RNA aptamer | P25098 | bead flow cytometry, FAM-aptamer displacement from GRK2 | inhibition of aptamer binding, % at 10 µM | 0.59% of 330,000 active | AID 488847;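 active means inhibition of aptamer binding above 40%, roughly 3 SD of noise, on plates passing a quality check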;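 further: median bead fluorescence of bound FAM aptamer so fluorescent compounds give negative values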
# NTR1 agonist – activates human neurotensin receptor 1; activation, % at 20 µM; NTR1-U2OS beta-arrestin-GFP spot imaging, agonist mode; 0.17% of 330,000 active; P30989; AID 493036;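 active means activation at or above 40% of the spot to cytoplasm intensity ratio, with at least 20 cells analyzed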;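 further: 0% = DMSO without peptide and 100% = 100 nM NTR1 peptide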
# Target sequence (P30989 whole entry, looked up): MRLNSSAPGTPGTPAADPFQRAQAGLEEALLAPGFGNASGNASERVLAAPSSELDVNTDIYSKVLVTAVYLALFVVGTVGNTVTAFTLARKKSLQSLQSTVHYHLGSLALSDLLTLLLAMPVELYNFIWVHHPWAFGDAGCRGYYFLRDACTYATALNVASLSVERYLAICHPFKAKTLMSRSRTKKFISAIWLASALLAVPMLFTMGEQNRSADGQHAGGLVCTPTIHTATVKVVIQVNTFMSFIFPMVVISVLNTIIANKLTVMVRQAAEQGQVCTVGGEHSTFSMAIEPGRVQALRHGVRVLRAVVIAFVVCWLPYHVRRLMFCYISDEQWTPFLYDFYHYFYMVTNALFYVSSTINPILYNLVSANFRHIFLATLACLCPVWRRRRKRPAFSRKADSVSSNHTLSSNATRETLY
# Arr-AP2 CP1 – inhibitors of human beta-arrestin and AP2 interaction. shares compounds with Arr AP2 block. GST-AP2 beads, FITC arrestin peptide binding, flow cytometry; GST-fused beta2-adaptin appendage, R879A mutant. inhibition, % at 10 µM. 2% of 1,300 active. AID 504908;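 active means inhibition above a set limit, roughly 3 SD of non-fluorescent compound noise, cut at about 38% in these data; inactive means inhibition at or below that limit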;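 further: loss of bead fluorescence from 50 nM FITC arrestin peptide bound to appendage; 0% = negative control wells and 100% = excess unlabelled arrestin peptide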
# GST GSH counter – GST-GSH bead binding interference, counter-screen | shares compounds with Arr AP2 block | GST-fluorescein binding to GSH beads, fluorescence | inhibition, % at 10 µM | 2% of 1,300 active | AID 588338;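 active means inhibition above 50%, about 3 SD of the inhibition seen with non-fluorescent compounds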;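 further: fluorescein maleimide labelled GST captured on 4 micron glutathione beads; higher means more loss of bead fluorescence from quenching or blocked binding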
# Starred values were filed as active, the others as inactive; . = no result given; ! = a repeat was not active.
SMILES,Lipid droplet,TAG inh,Arr AP2 block,Beta2AR agonist,GRK2 inh,NTR1 agonist,Arr-AP2 CP1,GST GSH counter
O=C(NCc1ccccc1Cl)c1cnccc1C(F)(F)F,16,1,55*,4,0,0,-4,-9
Cc1ccc(-c2noc(COC(=O)c3ccco3)n2)cc1,.,-9,-5,-3,1,-2,.,.
COc1cccc(NC(=O)CC(C)=O)c1,4,.,57*,3,2,2,-5,-10
COc1ccc(NC(=O)CCC2COc3ccccc3O2)c(OC)c1 (configuration not stated),13,14,3,5,1,-2,.,.
COc1ccccc1N1CCN(CCN2C(=O)C3CCCN3C2=O)CC1 (configuration not stated),-8,.,3,-8,.,0,.,.
Cc1ccc(S(=O)(=O)N2CCN(C(=O)NCc3ccc(F)cc3)CC2)c(C)c1,3,.,5,-10,0,1,.,.
CCN(CC)C(=O)Nc1c(C)n(C)n(-c2ccccc2)c1=O,2,-19,65*,-2,3,1,0,-3
COc1ccccc1CNC(=O)COC(=O)c1cc(C)nc2ccccc12,.,4,-11,-9,0,1,.,.
CCCCCCCCc1nnc(N)s1,-8,-3,43,0,0,0,.,.
CCN(CC(=O)Nc1ccc(OC)cc1)C(=O)Cc1cccs1,.,-7,56*,1,0,2,-3,-5
COCCCn1c(C)nnc1SCC(=O)NCc1ccco1,-20,.,55*,3,2,0,6,0
O=C(N/N=C/c1cccc([N+](=O)[O-])c1)c1cccc(Br)c1,-6,-22,104*,-13,0,-2,13,60*
Cc1cc(C)n2[nH]c(=O)c(N=Nc3cccc(Cl)c3)c2n1,17,6,90*,6,0,2,2,-5
Cc1ccc(-c2cc(C(F)(F)F)n3ncc(C(=O)N4CCCc5ccccc54)c3n2)cc1,3,.,-6,-23,0,8,49*!,56*!
N#CC1(NC(=O)COC(=O)Cc2c[nH]c3ccccc23)CCCCC1,.,5,.,.,.,.,.,.
COc1ccc(S(=O)(=O)NN(C)C(=O)c2nn(-c3ccccc3)ccc2=O)cc1,14,.,17,-14,0,-1,.,.
CCN1C(c2ccccc2)=C(c2ccccc2)S/C1=C/C=C1\SC(=S)N(C)C1=O,22,41,57*,5,.,.,-4,14
CCC(=O)Nc1ccc(-c2ccc(N3CCN(C)CC3)nn2)cc1,-1,.,55*,-2,1,0,-3,-4
O=C(CSC1=NS(=O)(=O)c2cc(F)ccc2N1)NCCc1ccccc1,.,14,-5,-4,2,0,.,.
CCOc1cc(C2Nc3ccccc3C(=O)N2c2ccccc2)c(Br)cc1OCC(=O)O (configuration not stated),-17,.,26,-2,4,0,.,.
Cc1cc(C(=O)Nn2cnc3ccccc3c2=O)ccc1[N+](=O)[O-],-6,25,54*,-3,1,-1,2,3
CCc1nnc(SCC(=O)Nc2ccc(C(C)=O)cc2)nc1CC,15,3,83*,-8,1,1,18,1
Cc1ccc(NS(=O)(=O)c2cccc(C(=O)N3CCCC(C)C3)c2)cc1 (configuration not stated),.,3,58*,5,4,0,24,4
Cc1ccc(C(=O)CCC(=O)N2CCN(C/C=C/c3ccccc3)CC2)cc1,.,-2,.,.,.,.,.,.
COC(=O)c1ccccc1S(=O)(=O)NNC(=O)C12CC3CC(CC(C3)C1)C2,.,2,28,4,3,1,.,.
SMILES,Lipid droplet,TAG inh,Arr AP2 block,Beta2AR agonist,GRK2 inh,NTR1 agonist,Arr-AP2 CP1,GST GSH counter
CCn1cc(/C=C(\NC(=O)c2ccc(OC)cc2)C(=O)N2CCN(C)CC2)c2ccccc21,-11,.,38,1,.,0,.,.
COc1ccc(C(=O)Nc2ccccc2C(=O)Nc2ccncc2)cc1,1,45,-6,4,0,3,.,.
COc1ccc(N2CCN(C(CNS(=O)(=O)c3cc(F)ccc3F)c3cccnc3)CC2)cc1 (configuration not stated),-4,12,84*,4,0,0,16,-11
CC(OC(=O)c1nn(C(C)C)c(=O)c2ccccc12)C(=O)Nc1ncc(Cl)cc1Cl (configuration not stated),-5,.,61*,1,3,2,-9,1
COc1ccc(-c2nn(-c3ccccc3)cc2C(=O)N(C)C)cc1,1,.,60*,2,0,-1,-8,-7
Cn1ccc(C(=O)OCC(=O)Nc2cccc3ccccc23)n1,12,-3,59*,0,3,-1,-6,-4
COc1cc(C(=O)N(CCN(C)C)CC2CCCN(Cc3ccccc3F)C2)ccc1C (configuration not stated),-2,.,-6,4,0,1,.,.
COc1cc(/C=N/NC(=O)c2cccnc2)ccc1OCC(=O)Nc1ccc(C)cc1,29,12,91*,21,0,2,1,-5
CN(C)S(=O)(=O)c1ccc(NC(=O)C2CCCN(C(=O)c3ccc(Cl)cc3)C2)cc1 (configuration not stated),7,.,56*,3,0,2,-2,-5
COc1ccccc1CNC(=O)c1cc(S(=O)(=O)N2CCOCC2)cn1C,28,11,-5,-9,0,0,.,.
CC(C)(C)N1C(=O)[C@H]2[C@@H](c3ccc(Br)cc3)N3C(=O)N(c4cccc(F)c4)C(=O)[C@@]3(Cc3ccccc3)[C@H]2C1=O,.,.,11,-4,0,1,.,.
O=C(Nc1cc(F)ccc1F)C1CCN(S(=O)(=O)c2cccc3nonc23)CC1,-1,.,12,-10,1,0,.,.
Cc1nc(CC(=O)Nc2nccs2)cs1,28,.,18,-9,1,0,.,.
CCOC(=O)c1c(S(=O)(=O)Nc2ccccn2)c(C)n(C)c1C,0,.,-14,4,4,0,.,.
CCNC(=S)N/N=C/c1sc(N2CCCCC2)nc1-c1cccs1,-12,8,106*,17,1,7,0,-3
CCCN(CC(=O)Nc1ccccc1C)C(=O)c1cccc(S(=O)(=O)N2CCN(c3ccccc3)CC2)c1,.,-4,7,34,2,1,.,.
CO/N=C/C(=N\Nc1ccc(OC)cc1)C(=O)c1ccc(F)cc1,.,0,0,-2,0,2,.,.
Cc1cc(C)n2nc(SCC(=O)Nc3ccc(O)cc3)nc2n1,-5,.,27,12,1,0,.,.
CCN(CC(=O)Nc1ccc(OC)cc1)C(=O)CCS(=O)(=O)c1ccc(C)cc1,-4,5,1,1,0,0,.,.
